Assay results as given in ChEMBL document CHEMBL2202989, “New adamantane phenylalkylamines with σ-receptor binding affinity and anticancer activity, associated with putative antagonism of neuropathic pain” (J Med Chem, 2012).

How the values were obtained:
OVCAR-5 [1] = assay: Growth inhibition of human OVCAR5 cells after 48 hrs by SRB assay; type: functional; conditions: OVCAR-5, 48 h
Summary of the method: (§1)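 Cells grown in RPMI 1640 with 5% heat-inactivated FCS, 2 mM L-glutamine and antibiotics, 37 °C, 5% CO2. Seeded at 3500–30000 cells/well and left 24 h before dosing. DMSO solutions added at 10-fold dilutions from 100 to 0.01 μM for 48 h. Cells TCA-fixed and SRB-stained, absorbance read at 540 nm; GI50 derived against the time-zero plate.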

IGROV-1 [2] = assay: Cell cycle arrest in human IGROV1 cells assessed as accumulation at >G2/M phase at 15 uM after 24 hrs using propidium iodide staining by FACS analysis (reference value: 21 %); type: functional
Summary of the method: (§2)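 Cells were plated 24 h before treatment and exposed for 24 h at final 0.5, 5, 15 and 50 μM in 0.5% DMSO, against vehicle-treated controls. Cells were then trypsinised and fixed in cold ethanol for 3 h at 4 °C. They were stained in a mix of RNase (200 μg/mL) and PI (1 mg/mL) for 45 min at room temperature in the dark. Flow cytometry used 488 nm excitation and 10 000 gated cells. Phase percentages were assigned from DNA content.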

BXPC-3 [3] = assay: Cell cycle arrest in human BxPC3 cells assessed as accumulation at sub G1 phase at 5 uM after 24 hrs using propidium iodide staining by FACS analysis (reference value: 9 %); type: functional; summary of the method: as §2
BXPC-3 [4] = assay: Cell cycle arrest in human BxPC3 cells assessed as accumulation at sub G1 phase at 50 uM after 24 hrs using propidium iodide staining by FACS analysis (reference value: 9 %); type: functional; summary of the method: as §2
BXPC-3 [5] = assay: Cell cycle arrest in human BxPC3 cells assessed as accumulation at G1 phase at 50 uM after 24 hrs using propidium iodide staining by FACS analysis (reference value: 41 %); type: functional; summary of the method: as §2
PC-3 [6] = assay: Induction of apoptosis in human PC3 cells assessed as late apoptosis at 0.5 uM using annexin V/7-AAD by FACS analysis (reference value: 3 %); type: functional
BXPC-3 [7] = assay: Cell cycle arrest in human BxPC3 cells assessed as accumulation at >G2/M phase at 15 uM after 24 hrs using propidium iodide staining by FACS analysis (reference value: 6 %); type: functional; summary of the method: as §2
[8] = (§3) Growth inhibition of human NHDF cells after 48 hrs by SRB assay; type: cell-based; conditions: NHDF cells; summary of the method: as §1
NHDF = assay: as §3; type: cell-based; conditions: nhdf, 48 h; summary of the method: as §1
MIA PaCa-2 = assay: Growth inhibition of human MIAPaCa2 cells after 48 hrs by SRB assay; type: functional; conditions: MIA PaCa-2, 48 h; summary of the method: as §1
BXPC-3 [9] = assay: Induction of apoptosis in human BxPC3 cells assessed as total apoptotic death at 5 uM using annexin V/7-AAD by FACS analysis (reference value: 18 %); type: functional
Summary of the method: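 Cells plated 24 h before treatment, then exposed 24 h to 0.5, 5, 15 or 50 μM compound (final DMSO 0.5%); vehicle controls included. Cells scraped and stained with annexin V-FITC and 7-AAD for 15 min on ice in the dark. Flow cytometry with 488 nm excitation, 10,000 gated cells. Early apoptosis was annexin V+/7-AAD−, late was annexin V+/7-AAD+.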

OVCAR-5 [10] = assay: Antitumor activity against human OVCAR5 cells xenografted in SCID mouse assessed as tumor growth inhibition at 55 mg/kg, ip administered 5 consecutive days in a week for two cycles measured after 2 cycles relative to control; type: functional; conditions: OVCAR-5, ip, route intraperitoneal, read-out: TGI
Summary of the method: (§4)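 SCID mice carried OVCAR5 xenografts (10^6 cells per inoculum), 16 mice (32 tumors) per group, with ip dosing in 5% Tween 80 from a tumor volume of about 100 mm3. Caliper volume was measured twice weekly and %ΔT/ΔC derived. At termination, primary tumors were weighed and secondary metastases were scored at axillary and bone sites (n = 7−8). Two-tailed t test.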

IGROV-1 [11] = assay: Cell cycle arrest in human IGROV1 cells assessed as accumulation at G2 phase at 15 uM after 24 hrs using propidium iodide staining by FACS analysis (reference value: 19 %); type: functional
PC-3 [12] = assay: Cell cycle arrest in human PC3 cells assessed as accumulation at S phase at 50 uM after 24 hrs using propidium iodide staining by FACS analysis (reference value: 42 %); type: functional
IGROV-1 [13] = assay: Cell cycle arrest in human IGROV1 cells assessed as accumulation at sub G1 phase at 50 uM after 24 hrs using propidium iodide staining by FACS analysis (reference value: 4 %); type: functional
BXPC-3 [14] = assay: Induction of apoptosis in human BxPC3 cells assessed as cleaved caspase3 containing cells at 15 uM by antibody-based FACS analysis (reference value: 8.2 %); type: functional
BXPC-3 [15] = assay: Antitumor activity against human BxPC3 cells xenografted in SCID mouse assessed as tumor growth inhibition at 40 mg/kg, ip administered 3 consecutives days per week for three cycles measured after 3 cycles relative to control; type: functional; conditions: BXPC-3, ip, route intraperitoneal, read-out: TGI
Summary of the method: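 BxPC3 xenografts were grown in SCID mice from inocula of 10^6 exponentially growing cells, with 10 mice (20 tumors) per group. Treatment started ip once tumors averaged about 100 mm3. The test agent was given in 5% Tween 80 and gemcitabine in water for injection. Tumor volume was measured by caliper twice weekly and %ΔT/ΔC was computed; two-tailed Student's t test.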

IGROV-1 [16] = assay: Cell cycle arrest in human IGROV1 cells assessed as accumulation at G1 phase at 15 uM after 24 hrs using propidium iodide staining by FACS analysis (reference value: 27 %); type: functional; summary of the method: as §2
BXPC-3 [17] = assay: Induction of apoptosis in human BxPC3 cells assessed as early apoptosis at 0.5 uM using annexin V/7-AAD by FACS analysis (reference value: 9 %); type: functional
PC-3 [18] = assay: Cell cycle arrest in human PC3 cells assessed as accumulation at G1 phase at 50 uM after 24 hrs using propidium iodide staining by FACS analysis (reference value: 36 %); type: functional
PC-3 [19] = assay: Induction of apoptosis in human PC3 cells assessed as healthy cells at 15 uM using annexin V/7-AAD by FACS analysis (reference value: 91 %); type: functional
OVCAR-5 [20] = assay: Antitumor activity against human OVCAR5 cells xenografted in SCID mouse assessed as axillary metastasis at 55 mg/kg, ip administered 5 consecutive days in a week for two cycles measured after 2 cycles relative to control; type: functional; conditions: OVCAR-5, ip, route intraperitoneal, read-out: TGI; summary of the method: as §4
IGROV-1 [21] = assay: Induction of apoptosis in human IGROV1 cells assessed as healthy cells at 15 uM using annexin V/7-AAD by FACS analysis (reference value: 86 %); type: functional
Mus musculus = assay: Toxicity in SCID mouse assessed as body weight loss at 40 to 55 mg/kg, ip for 2 to 3 weeks; type: organism-based; set-up: route intraperitoneal; conditions: in vivo
Summary of the method: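 CD-1 (male and female) and SCID mice dosed ip at 40−55 mg/kg in 5% Tween 80 for chronic 2−3 week regimens. Deaths and body weight loss compared with vehicle (Tween 80 or Cremophor) and reference-drug groups. Weight loss, neurological, behavioral and dietary changes recorded as toxicity signs.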

IGROV-1 [22] = assay: Cell cycle arrest in human IGROV1 cells assessed as accumulation at S phase at 0.5 uM after 24 hrs using propidium iodide staining by FACS analysis (reference value: 29 %); type: functional
[23] = read-out: LC50 (the source's name)

Question: Which results are given for `CN1CCN(CCCc2ccc(C(c3ccccc3)C34CC5CC(CC(C5)C3)C4)cc2)CC1` (stereo not given)?
Answer: GI50 (OVCAR-5 [1]): 3.6 µM; TGI (OVCAR-5 [1]): 6.9 µM; CC50 (OVCAR-5 [1]; [23]): 0.0102 µM; Activity (IGROV-1 [2]): 17%; Activity (BXPC-3 [3]): 8%; Activity (BXPC-3 [4]): 23%; Activity (BXPC-3 [5]): 31%; Activity (PC-3 [6]): 1%; Activity (BXPC-3 [7]): 5%; GI50 at 48 h [8]: 9.68 µM; LC50 (NHDF): 100 µM; TGI (NHDF): 78.2 µM; GI50 (MIA PaCa-2): 9.39 µM; TGI (MIA PaCa-2): 40.1 µM; CC50 (MIA PaCa-2; [23]): 0.0726 µM; Activity (BXPC-3 [9]): 21%; inhibition in vivo at 55 mg/kg (OVCAR-5 [10]): 44.5%; Activity (IGROV-1 [11]): 27%; Activity (PC-3 [12]): 31%; Activity (IGROV-1 [13]): 18%; Activity (BXPC-3 [14]): 17.5%; inhibition in vivo at 40 mg/kg (BXPC-3 [15]): 21.8%; Activity (IGROV-1 [16]): 23%; Activity (BXPC-3 [17]): 10%; Activity (PC-3 [18]): 29%; Activity (PC-3 [19]): 71%; inhibition in vivo at 55 mg/kg (OVCAR-5 [20]): 25%; Activity (IGROV-1 [21]): 35%; Activity (Mus musculus): Non-toxic; Activity (IGROV-1 [22]): 26%
